PAFAH1B3 inh = inhibitors of human PAFAH1B3 | inhibition, % at 3.39 µM | 0.28% of 340,000 active | Q15102 | recombinant PAFAH1B3, FP-rhodamine probe, fluorescence polarization;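 active = inhibition above the screen-wide average of all tested compounds plus 3 SD, cut at about 25% in these data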;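 note: 0% = enzyme with DMSO only and 100% = wells lacking PAFAH1B3 protein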
UCH37 inh = human UCH37 deubiquitinating enzyme inhibition. inhibition, % (concentration not given with the values). purified proteasome/UCH37, Ub-AMC cleavage fluorescence. 0.33% of 330,000 active;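 active = mean inhibition over replicate wells above about 20%, limit read from the data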;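 note: 0% = compound-free wells with enzyme and 100% = wells lacking proteasome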
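Signal – fluorescence, ex 355 nm, em 460 nm · System – Proteasome-bound UCH37 · Input – 0.15 nM proteasome as dispensed · Timing – 30 min preincubation with enzyme, 25 min cleavage at room temperature · Read-out basis – percent inhibition of cleavage signal versus uninhibited and no-proteasome wells · Medium – Tris-HCl pH 7.4 with ATP-MgCl2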
GRIN3A LBD mod = modulators (binders) of human NR3A ligand-binding domain | NR3A LBD differential scanning fluorimetry, Tm shift; 0% = protein alone, 100% = glycine-bound protein | Tm shift relative to glycine control, % at 25 µM | 2.5% of 340,000 active | AID 1259313;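 active = melting temperature shift of at least 10% of the positive control shift, at one fixed dose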
pPAFAH inh = pPAFAH (human) enzyme inhibition. Q13093. recombinant pPAFAH, FP-rhodamine probe fluorescence polarization. inhibition, % at 3.39 µM. 1.5% of 330,000 active. AID 463082;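 active = inhibition above the mean inhibition across the screen plus 3 SD, cut at about 25% in these data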;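 note: inhibitors block binding of the rhodamine activity-based probe so polarization drops; 0% = enzyme with DMSO and 100% = wells lacking pPAFAH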
Target sequence (Q13093 whole entry, looked up): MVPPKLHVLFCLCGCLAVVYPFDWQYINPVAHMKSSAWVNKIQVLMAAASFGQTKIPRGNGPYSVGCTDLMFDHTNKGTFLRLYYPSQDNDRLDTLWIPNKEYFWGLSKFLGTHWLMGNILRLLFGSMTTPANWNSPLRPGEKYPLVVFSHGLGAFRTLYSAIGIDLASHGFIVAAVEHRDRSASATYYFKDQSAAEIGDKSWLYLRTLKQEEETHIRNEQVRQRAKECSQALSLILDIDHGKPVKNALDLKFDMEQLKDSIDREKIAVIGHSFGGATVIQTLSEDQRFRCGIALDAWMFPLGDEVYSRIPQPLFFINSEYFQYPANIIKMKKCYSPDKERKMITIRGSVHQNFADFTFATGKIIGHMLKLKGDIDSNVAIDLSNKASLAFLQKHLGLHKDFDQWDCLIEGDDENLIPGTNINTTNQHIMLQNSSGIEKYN
PAFAH2 FP inh = PAFAH2 (human) inhibition. inhibition, % at 3.39 µM. AID 492956. 0.99% of 340,000 active. recombinant PAFAH2, FP-rhodamine activity probe, fluorescence polarization;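 active = inhibition above the mean over all tested compounds plus 3 SD, cut at about 30% in these data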;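 note: inhibitors block probe labeling of enzyme so polarization drops; 0% = enzyme with DMSO and 100% = wells lacking PAFAH2 protein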
PAFAH1B2 inh = inhibitors of human PAFAH1B2 | P68402 | recombinant PAFAH1B2, FP-rhodamine activity probe, fluorescence polarization | inhibition, % at 3.39 µM | 1.2% of 340,000 active | AID 492953;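 active = inhibition above the mean of all tested compounds plus 3 SD, cut at about 24% in these data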;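 note: 0% = enzyme with DMSO and 100% = wells lacking PAFAH1B2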
* hit, by the source's call; . = no result given. Rows were chosen to be rich in hits. Some 4.8% of all compounds tested hit in one or more screens of this group.

SMILES	PAFAH1B3 inh	UCH37 inh	GRIN3A LBD mod	pPAFAH inh	PAFAH2 FP inh	PAFAH1B2 inh
O=C(NN=C/C=C/c1ccc2c(c1)OCO2)C1COc2ccccc2O1 (centres undefined)	.	-9.2	.	.	.	.
Cc1cc(Cl)ccc1OC(C)C(=O)Nc1ccc(S(=O)(=O)N2CCOCC2)cc1 (centres undefined)	-5.0	2.0	3.6	-2.9	-9.8	0.6
Oc1ccc(C[C@H]2CNC(=S)N2CC2CCCN2C[C@H](Cc2ccc(O)cc2)N2C[C@H](Cc3ccc(O)cc3)N(CC3CCCCCC3)C2=S)cc1 (some centres undefined)	-13.1	.	27.9*	.	-15.5	-6.0
COc1ccc(C=NN2C(=N)SCC2=O)cc1	.	7.9	.	.	.	.
O=C1CCN(CCc2ccccc2)CCN1[C@H](CO)c1ccccc1	3.3	4.2	0.2	-3.5	-2.7	-4.2
CN(C(=O)c1ccc(Br)o1)C1CCS(=O)(=O)C1 (centres undefined)	3.8	2.0	-1.6	-6.3	2.6	3.8
NC(N)=NN=C1c2ccccc2-c2ccccc21	-4.2	10.0	23.2*	6.7	3.6	5.2
Cc1cc2oc(C(=O)Nc3ccc(S(=O)(=O)N4CCCC(C)C4)cc3)cc(=O)c2cc1Cl (centres undefined)	0.2	-94.6	14.1*	1.3	-19.2	-0.1
N#Cc1c(-c2ccccc2)nc(SCc2ccc(Cl)cc2)[nH]c1=O	-0.6	.	.	7.7	-10.1	35.0*
CCN(CC)c1ccc(/C=N/N2C(=O)c3ccccc3C2=O)cc1	7.4	.	3.4	-3.4	-10.6	-2.2
O=C(Cc1ccccc1)NCC(=O)OCC(=O)c1ccc(Cl)c([N+](=O)[O-])c1	-11.0	.	12.2*	1.4	1.9	-1.4
CCCSc1nc(N2CCOCC2)c2c(c1C#N)CCCC2	15.6	1.5	18.7*	3.8	1.3	7.3
COc1ccccc1OCC(=O)NN=C1CCc2ccccc21	.	7.5	.	.	.	.
Cc1[nH]n(-c2ccc(Cl)cc2)c(=O)c1C=Nc1ccc(S(=O)(=O)N2CCOCC2)cc1	13.7	10.7	32.0*	-2.2	8.3	0.7
O=C1CCN(CCCc2ccccc2)CCN1[C@H](CO)c1ccccc1	3.5	28.1*	4.0	0.5	-4.1	3.6
Nc1ccc(-c2nc3ccc(-c4nc5ccccc5o4)cc3[nH]2)cc1	8.6	-306.0	17.8*	10.4	-3.8	3.0
N/C(=N\OC(=O)c1ccc(F)cc1)c1ccccc1	5.8	4.7	-3.9	2.0	4.9	3.5
CC(=NNC(=O)c1c[nH]c2ccccc12)c1ccc(C)o1	.	9.0	.	.	.	.
CC(=O)OCCN1C(=O)c2cccnc2C1=O	3.3	2.1	12.8*	0.5	0.9	4.8
C=C(C)COc1ccc(-c2ncncc2Oc2ccc(OC)cc2)c(O)c1	4.4	3.1	21.0*	5.2	1.6	1.4
COc1ccc(CNC(=O)CC(C)=NNC(=O)c2ccc([N+](=O)[O-])cc2Cl)cc1	.	2.1	.	.	.	.
CCOc1cccc(-c2c(C(=O)NN=Cc3ccco3)nnn2-c2nonc2N)c1	.	2.7	.	.	.	.
CCC(C(=O)O)N1C(=O)/C(=C/c2cccn2C)SC1=S (centres undefined)	3.2	23.4*	-2.6	-0.1	0.0	3.6
COc1ccc(C=NNC(=O)c2cc3c(ccc4ccccc43)o2)c(OC)c1	.	-172.6	.	.	.	.
O=[N+]([O-])c1cc(-c2ccn[nH]2)ccc1Cl	3.0	2.8	15.2*	6.0	0.9	1.9
SMILES	PAFAH1B3 inh	UCH37 inh	GRIN3A LBD mod	pPAFAH inh	PAFAH2 FP inh	PAFAH1B2 inh
COc1ccc(CC(=O)NN=Cc2ccc(C)s2)cc1	.	5.8	.	.	.	.
Oc1ccccc1C=NNc1ncc(Br)cn1	.	0.7	.	.	.	.
CCOC(=O)C1CCCN(C(=O)c2cc(S(=O)(=O)N(C)C)ccc2N2CCCC2)C1 (centres undefined)	-2.6	1.2	11.5*	2.6	1.0	-0.3
CCOC(=O)C1(CC(C)=NNC(N)=O)CC(C)(C)OC1=O (centres undefined)	.	3.1	.	.	.	.
COc1ccc(C=NNC(=S)Nc2c(C)n(C)n(-c3ccccc3)c2=O)cc1OC	.	12.9	.	.	.	.
CCCNC(=O)c1ccc2c(=O)c(O)c(-c3ccsc3)[nH]c2c1	38.1*	-15.3	-1.8	15.2	-16.2	27.1*
COc1cc(C(C)=NNC(=O)CSc2nncn2C)ccc1OCc1ccccc1Cl	.	2.3	.	.	.	.
CCCCNC(=O)N(O)C1N(N=Cc2cccs2)C(=S)SC1(C)C (centres undefined)	.	9.6	.	.	.	.

Bioassay records: PubChem BioAssay, several laboratories
